Measurements taken from ChEMBL document CHEMBL1148734, “Structure-activity relationships of phenyl-furanyl-rhodanines as inhibitors of RNA polymerase with antibacterial activity on biofilms” (J Med Chem, 2007).
Values after ≈ are worked out from the molar mass of the structure shown. Active and inactive are the calls of the source. The rule behind the calls is not given here.

Assays:
[1] = tested on: Staphylococcus epidermidis; assay: Antibacterial activity against Staphylococcus epidermidis CIP 105777; format: functional
Escherichia coli [2] = assay: Inhibition of RNA polymerase sigma-70 transcription in Escherichia coli at 10 uM; format: functional
Escherichia coli [3] = assay: Antibacterial activity against Escherichia coli tolC CGSC 5633; format: functional
[4] = Inhibition of Escherichia coli RNA polymerase sigma-70 factor
Clostridioides difficile = assay: Antibacterial activity against Clostridium difficile DSM 1296; format: functional
[5] = tested on: Staphylococcus epidermidis; assay: Antibacterial activity against Staphylococcus epidermidis 40004; format: functional
Streptococcus pneumoniae = assay: Antibacterial activity against Streptococcus pneumoniae CIP 103566; format: functional
CHO = assay: Cytotoxicity against CHO cells; format: cell-based, Cricetulus griseus; details: chinese hamster
How it was run: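 CHO cells grown in RPMI with 5% fetal calf serum, then exposed to compounds 24 h at 37 °C without serum. MTT added at 300 µg/mL final, 3 h at 37 °C dark; acidified isopropanol added, 1 h at room temperature; OD at 595 nm.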

Staphylococcus aureus [6] = assay: Antibacterial activity against multidrug resistant Staphylococcus aureus 49589; format: functional
How it was run: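 Broth microdilution MIC following CLSI. Compounds were predissolved in DMSO and tested as serial 2-fold dilutions at final 100 to 0.4 µg/mL. Inoculum was 5 × 10⁵ CFU/mL, and plates were read after 18 h at 37 °C.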

Staphylococcus aureus [7] = assay: Antibacterial activity against Staphylococcus aureus CIP 76.25; format: functional
Bacillus anthracis = assay: Antibacterial activity against Bacillus anthracis 9131; format: functional
[8] = tested on: Staphylococcus epidermidis; assay: Antibacterial activity against Staphylococcus epidermidis 48155; format: functional
[9] = tested on: Staphylococcus epidermidis; assay: Antibacterial activity against Staphylococcus epidermidis RP62A; format: functional
Albumin = Albumin (Homo sapiens, UniProt P02768); assay: Binding affinity to HSA by SPR method; format: ADME; details: isolated protein
Sequence of Albumin (P02768 whole entry): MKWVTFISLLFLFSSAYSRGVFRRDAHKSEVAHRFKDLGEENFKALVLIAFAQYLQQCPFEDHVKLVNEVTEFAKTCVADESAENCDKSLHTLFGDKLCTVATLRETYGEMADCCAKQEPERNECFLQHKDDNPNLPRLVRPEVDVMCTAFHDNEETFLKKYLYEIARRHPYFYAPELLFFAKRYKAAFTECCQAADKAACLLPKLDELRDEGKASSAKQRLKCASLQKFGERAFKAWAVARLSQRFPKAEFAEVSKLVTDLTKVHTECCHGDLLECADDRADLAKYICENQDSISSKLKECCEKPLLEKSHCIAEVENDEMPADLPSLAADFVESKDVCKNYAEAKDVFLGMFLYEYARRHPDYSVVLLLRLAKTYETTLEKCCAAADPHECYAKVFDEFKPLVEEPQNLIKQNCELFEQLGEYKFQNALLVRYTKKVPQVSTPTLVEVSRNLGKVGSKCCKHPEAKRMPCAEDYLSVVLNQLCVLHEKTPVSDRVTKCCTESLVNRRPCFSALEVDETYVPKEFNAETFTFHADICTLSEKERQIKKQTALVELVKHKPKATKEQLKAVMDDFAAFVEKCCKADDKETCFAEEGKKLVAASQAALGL
How it was run: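 SPR at 25 °C; HSA amine-coupled on CM5 chip (9000–11 000 RU). Compounds at 50 µM in PBS with 5% DMSO, 30 µL/min, duplicate 60 s injections over HSA and reference surfaces. Double referencing with buffer blanks; DMSO bulk correction from calibration curve (4.5–5.8% DMSO).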

Escherichia coli [10] = assay: Antibacterial activity against Escherichia coli tolC CGSC 5633 in presence of 1% HSA; format: functional, organism-based
[11] = tested on: Staphylococcus epidermidis; assay: Antibacterial activity against Staphylococcus epidermidis 40004 biofilms assessed as bacterial count per well at 8 times MIC after 24 hrs; format: functional
How it was run: (§1)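 Biofilms from 10⁷ CFU/mL inoculum in MHB grown 24 h at 37 °C, rinsed, then exposed 24 h at 37 °C without shaking in MHB to compound at 8× MIC. Washed, DMSO-lysed, ATP bioluminescence read (luciferase/D-luciferin buffer, pH 7.25). Strain-specific luminescence-to-Log₁₀ CFU/well equations used; triplicate.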

[12] = tested on: Staphylococcus epidermidis; assay: Antibacterial activity against Staphylococcus epidermidis 48155 biofilms assessed as bacterial count per well at 8 times MIC after 24 hrs; format: functional; how it was run: as §1
[13] = tested on: Staphylococcus epidermidis; assay: Antibacterial activity against Staphylococcus epidermidis RP62A biofilms assessed as bacterial count per well at 8 times MIC after 24 hrs; format: functional; how it was run: as §1

| SMILES | MIC [1] [µg/mL] | inhibition at 10 µM (Escherichia coli [2]) [%] | MIC (Escherichia coli [3]) [µg/mL] | IC50 [4] [µM] | MIC (Clostridioides difficile) [µg/mL] | MIC [5] [µg/mL] | MIC (Streptococcus pneumoniae) [µg/mL] | Activity (CHO) | MIC (Staphylococcus aureus [6]) [µg/mL] | MIC (Staphylococcus aureus [7]) [µg/mL] | MIC (Bacillus anthracis) [µg/mL] | MIC [8] [µg/mL] | MIC [9] [µg/mL] | Activity (Albumin) | Activity (Escherichia coli [10]) | log10CFU/ml [11] | log10CFU/ml [12] | log10CFU/ml [13] |
| --- | --- | --- | --- | --- | --- | --- | --- | --- | --- | --- | --- | --- | --- | --- | --- | --- | --- | --- |
| C=CCN1C(=O)/C(=C/c2ccc(C)o2)SC1=S | ≥ 100 | 3 | ≥ 100 | ≥ 100 | – | – | – | – | – | – | – | – | – | – | – | – | – | – |
| O=C(O)c1ccc(/C=C2\SC(=S)N(Cc3ccco3)C2=O)cc1 | ≥ 100 | 5 | ≥ 100 | 87 | – | – | – | – | – | – | – | – | – | – | – | – | – | – |
| C=CCN1C(=O)/C(=C/c2ccc(-c3ccc(O)cc3)o2)SC1=S | 12.5 (≈ 36.4 µM) | 84 | 3.13 (≈ 9.11 µM) | – | 50 (≈ 146 µM) | 12.5 (≈ 36.4 µM) | 25 (≈ 72.8 µM) | >= 100 ug ml-1 | 25 (≈ 72.8 µM) | 6.25 (≈ 18.2 µM) | 6.25 (≈ 18.2 µM) | 12.5 (≈ 36.4 µM) | 12.5 (≈ 36.4 µM) | – | – | – | – | – |
| C=CCN1C(=O)/C(=C/c2cc(C)n(CC)c2C)SC1=S | ≥ 100 | 5 | ≥ 100 | ≥ 100 | – | – | – | – | – | – | – | – | – | – | – | – | – | – |
| C=CCN1C(=O)/C(=C/c2ccc(-c3ccc(CCC(=O)O)cc3)o2)SC1=S | 25 (≈ 62.6 µM) | 68 | 12.5 (≈ 31.3 µM) | – | 50 (≈ 125 µM) | 25 (≈ 62.6 µM) | ≥ 100 | >= 100 ug ml-1 | 25 (≈ 62.6 µM) | 25 (≈ 62.6 µM) | 12.5 (≈ 31.3 µM) | 12.5 (≈ 31.3 µM) | 25 (≈ 62.6 µM) | Active | inactive | – | – | – |
| C=CCN1C(=O)/C(=C/c2ccc(-c3ccc(C(=O)O)cc3)o2)SC1=S | 3.13 (≈ 8.43 µM) | 98 | 12.5 (≈ 33.7 µM) | – | ≥ 100 | 6.25 (≈ 16.8 µM) | ≥ 100 | >= 100 ug ml-1 | ≥ 100 | ≥ 100 | 3.13 (≈ 8.43 µM) | 3.13 (≈ 8.43 µM) | 3.13 (≈ 8.43 µM) | Active | inactive | – | – | – |
| C=CCN1C(=O)/C(=C/c2ccc(-c3ccc(C(=O)O)c(Cl)c3)o2)SC1=S | 6.25 (≈ 15.4 µM) | 100 | 25 (≈ 61.6 µM) | – | 12.5 (≈ 30.8 µM) | 6.25 (≈ 15.4 µM) | 12.5 (≈ 30.8 µM) | >= 100 ug ml-1 | 50 (≈ 123 µM) | 50 (≈ 123 µM) | 3.13 (≈ 7.71 µM) | 12.5 (≈ 30.8 µM) | 6.25 (≈ 15.4 µM) | Active | inactive | – | – | – |
| C=CCN1C(=O)/C(=C/c2cccc(-c3cccc(C(=O)O)c3)c2)SC1=S | 25 (≈ 65.5 µM) | 26 | ≥ 100 | – | 12.5 (≈ 32.8 µM) | 50 (≈ 131 µM) | ≥ 100 | >= 100 ug ml-1 | 25 (≈ 65.5 µM) | ≥ 100 | 12.5 (≈ 32.8 µM) | 50 (≈ 131 µM) | 25 (≈ 65.5 µM) | – | – | – | – | – |
| C=CCN1C(=O)/C(=C/c2ccc(-c3cccc(C(=O)O)c3)o2)SC1=S | 3.13 (≈ 8.43 µM) | 97 | 6.25 (≈ 16.8 µM) | – | 12.5 (≈ 33.7 µM) | 25 (≈ 67.3 µM) | 50 (≈ 135 µM) | >= 100 ug ml-1 | 25 (≈ 67.3 µM) | 12.5 (≈ 33.7 µM) | 6.25 (≈ 16.8 µM) | 25 (≈ 67.3 µM) | 12.5 (≈ 33.7 µM) | Active | inactive | – | – | – |
| C=CCN1C(=O)/C(=C/c2ccc(-c3ccc(C(N)=O)cc3)o2)SC1=S | ≥ 100 | 102 | 1.56 (≈ 4.21 µM) | – | ≥ 100 | – | ≥ 100 | >= 100 ug ml-1 | ≥ 100 | ≥ 100 | 12.5 (≈ 33.7 µM) | – | ≥ 100 | – | – | – | – | – |
| C=CCN1C(=O)/C(=C/c2ccc(-c3ccc(C(=O)NO)cc3)o2)SC1=S | ≥ 100 | 100 | 25 (≈ 64.7 µM) | – | ≥ 100 | – | 25 (≈ 64.7 µM) | >= 100 ug ml-1 | ≥ 100 | ≥ 100 | 50 (≈ 129 µM) | – | ≥ 100 | – | – | – | – | – |
| C=CCN1C(=O)/C(=C/c2c[nH]c3c(C(=O)O)cccc23)SC1=S | 25 (≈ 72.6 µM) | 95 | ≥ 100 | – | 25 (≈ 72.6 µM) | 25 (≈ 72.6 µM) | 50 (≈ 145 µM) | >= 100 ug ml-1 | 50 (≈ 145 µM) | 50 (≈ 145 µM) | 12.5 (≈ 36.3 µM) | 25 (≈ 72.6 µM) | 25 (≈ 72.6 µM) | – | – | – | – | – |
| C=CCN1C(=O)/C(=C/c2cc(C)n(-c3cccc(C(=O)O)c3)c2C)SC1=S | 25 (≈ 62.7 µM) | 100 | 50 (≈ 125 µM) | – | 6.25 (≈ 15.7 µM) | 50 (≈ 125 µM) | 25 (≈ 62.7 µM) | >= 100 ug ml-1 | 25 (≈ 62.7 µM) | 50 (≈ 125 µM) | 6.25 (≈ 15.7 µM) | 25 (≈ 62.7 µM) | 25 (≈ 62.7 µM) | – | – | 2.3 | 1.8 | 2.8 |
| C=CCN1C(=O)/C(=C/c2cccc(C(=O)O)c2)SC1=S | ≥ 100 | – | ≥ 100 | ≥ 100 | – | – | – | – | – | – | – | – | – | – | – | – | – | – |
